# Results of several laboratories.
# Lines come from different studies, so protocols differ.
# PGR: Progesterone receptor (PGR, Homo sapiens, UniProt P06401)
# SLCO1B1: Solute carrier organic anion transporter family member 1B1 (SLCO1B1, Homo sapiens, UniProt Q9Y6L6)
# CHRM1: Muscarinic acetylcholine receptor M1 (CHRM1, Homo sapiens, UniProt P11229)
SMILES,target,assay,system,conditions,measurement,result
CC(C)(C)[C@H](NC(=O)C(F)(F)F)C(=O)N1C[C@H]2[C@@H]([C@H]1C(=O)N[C@H](C#N)C[C@@H]1CCNC1=O)C2(C)C,"Cytochrome P450 3A4 (CYP3A4, Homo sapiens, UniProt P08684)","enzyme activity, inhibitor","human, liver microsomes",,Ki,22.6 µM
C[C@]12CC[C@H]3[C@@H](CCC4=CC(=O)CC[C@@H]43)[C@@H]1CC[C@@H]2O,PGR,ligand displacement,,,IC50,0.0678 µM
CCN1C[C@]2(COC)[C@H](O)C[C@H](OC)[C@@]34[C@@H]5C[C@@]6(O)[C@H](OC(=O)c7ccccc7)[C@@H]5[C@@](OC(C)=O)([C@@H]([C@H](OC)[C@H]23)[C@@H]14)[C@@H](O)[C@@H]6OC,SLCO1B1,"transporter uptake, inhibitor, fluorescence",CHO,"30 min, pH 7.4",IC50,> 100 µM
CCCCCCCNCCCc1ccc([N+](=O)[O-])cc1,CHRM1,"ligand displacement, radioligand",,,Ki,1.9 µM
C[C@]12CC[C@H]3[C@@H](CCC4=CC(=O)CC[C@@]43C)[C@@H]1CC[C@@H]2O,PGR,ligand displacement,,,IC50,> 0.5 µM
Clc1cccc(N2CCNCC2)c1Cl,CHRM1,"ligand displacement, radioligand",,cell membranes,Ki,25.1 µM
Cc1nnc2n1-c1ccc(Cl)cc1C(c1ccccc1)=NC2,"Cytochrome P450 1A2 (CYP1A2, Homo sapiens, UniProt P05177)","enzyme activity, inhibitor, fluorescence",,,IC50,> 100 µM
C[C@]1(O)CC[C@H]2[C@@H]3CCC4=CC(=O)CCC4=C3CC[C@@]21C,PGR,"reporter gene, agonist",,,EC50,0.0008 µM
CC(C)(C)[C@H](NC(=O)C(F)(F)F)C(=O)N1C[C@H]2[C@@H]([C@H]1C(=O)N[C@H](C#N)C[C@@H]1CCNC1=O)C2(C)C,"Papain (Carica papaya, UniProt P00784)","enzyme activity, inhibitor",,,IC50,> 10 µM
CCOC(=O)c1cncn1[C@H](C)c1ccccc1,SLCO1B1,"transporter uptake, inhibitor, fluorescence",CHO,"30 min, pH 7.4",IC50,> 100 µM
COC1CCN(CCC(C#N)(c2ccccc2)c2ccccc2)CC1,"Potassium voltage-gated channel subfamily A member 3 (Kcna3, Mus musculus, UniProt P16390)","ion current, inhibitor, patch clamp",,,IC50,> 100 µM
